Measurements published in ChEMBL document CHEMBL1156767, “Indol-3-ylcycloalkyl ketones: effects of N1 substituted indole side chain variations on CB(2) cannabinoid receptor activity” (J Med Chem, 2010).

Assays:
[1] = target: T1, Cannabinoid receptor 2 (Homo sapiens, UniProt P34972); test: Displacement of [3H]CP-55940 from human recombinant CB2 receptor expressed in HEK293 cells; format: cell-based
[2] = target: Cannabinoid receptor 1 (Homo sapiens, UniProt P21554); test: Displacement of [3H]CP-55940 from human recombinant CB1 receptor expressed in CHO cells; format: cell-based; details: read-out: Ki
[3] = species: Homo sapiens; test: Selectivity ratio of Ki for human recombinant CB1 receptor to Ki for human recombinant CB2 receptor
Summary of the method: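 Membranes were from HEK cells stably expressing human CB2 and CHO cells stably expressing human CB1. Competition was run against 0.5 nM [3H]CP-55,940 in 50 mM Tris-HCl pH 7.4, 2.5 mM EDTA, 5 mM MgCl2, 0.05% fatty-acid-free BSA, for 90 min at 30 °C, then filtered. Nonspecific binding was set with 10 μM unlabeled CP-55,940. Ki came from one-site fits. Mean ± SEM, ≥3 experiments in duplicate.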

[4] = target: T1, Cannabinoid receptor 2; test: Agonist activity at human recombinant CB2 receptor expressed in HEK293 cells coexpressing Galphaq/o5 assessed as calcium mobilization by FLIPR assay; format: functional, cell-based
Summary of the method: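 HEK cells stably coexpressing human CB2 and chimeric Gαq/o5 were seeded at 75 000 cells/well the day before and loaded with no-wash calcium dye. Mean ± SEM, ≥3 experiments in duplicate.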

[5] = target: T1, Cannabinoid receptor 2; test: Agonist activity at human recombinant CB2 receptor expressed in HEK293 cells coexpressing Galphaq/o5 assessed as calcium mobilization by FLIPR assay relative to CP-55940; format: functional, cell-based
Summary of the method: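 HEK cells stably coexpressing human CB2 and chimeric Gαq/o5 were seeded at 75 000 cells/well the day before and loaded with no-wash calcium dye. […] Mean ± SEM, ≥3 experiments in duplicate.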

T1 sequence (P34972 whole entry): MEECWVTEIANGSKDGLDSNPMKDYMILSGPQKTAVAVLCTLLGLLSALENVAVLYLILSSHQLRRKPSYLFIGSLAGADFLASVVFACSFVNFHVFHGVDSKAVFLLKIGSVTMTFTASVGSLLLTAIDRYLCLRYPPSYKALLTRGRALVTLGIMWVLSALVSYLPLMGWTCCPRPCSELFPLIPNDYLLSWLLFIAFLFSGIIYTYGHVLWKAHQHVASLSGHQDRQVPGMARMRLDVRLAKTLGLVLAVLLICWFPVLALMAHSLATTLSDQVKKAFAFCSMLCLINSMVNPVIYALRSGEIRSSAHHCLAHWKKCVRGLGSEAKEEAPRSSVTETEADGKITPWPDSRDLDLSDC
Chain of Cannabinoid receptor 1 (P21554 whole entry): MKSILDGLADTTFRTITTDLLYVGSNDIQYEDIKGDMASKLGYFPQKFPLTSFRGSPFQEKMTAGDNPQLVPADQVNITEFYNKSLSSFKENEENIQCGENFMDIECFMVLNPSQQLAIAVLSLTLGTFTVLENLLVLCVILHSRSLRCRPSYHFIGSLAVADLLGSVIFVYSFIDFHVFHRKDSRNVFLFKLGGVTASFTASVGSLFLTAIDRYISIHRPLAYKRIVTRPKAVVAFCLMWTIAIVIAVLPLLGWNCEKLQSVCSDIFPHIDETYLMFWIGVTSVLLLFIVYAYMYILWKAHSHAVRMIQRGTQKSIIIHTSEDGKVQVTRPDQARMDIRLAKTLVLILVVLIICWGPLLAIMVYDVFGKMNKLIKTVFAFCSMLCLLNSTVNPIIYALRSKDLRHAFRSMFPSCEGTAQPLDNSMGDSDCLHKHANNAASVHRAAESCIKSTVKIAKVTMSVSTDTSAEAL

| SMILES | Ki ([1]; read-out: Ki) [nM] | Ki [2] [nM] | Ratio Ki [3] | EC50 [4] [nM] | Activity [5] [%] | pKi ([1]; hek293) | Ki ([1]; hek293, read-out: Ki) [nM] | Ki ([1]; read-out: pKi (converted)) [nM] |
| --- | --- | --- | --- | --- | --- | --- | --- | --- |
| CC1(C)C(C(=O)c2cn(CCCO)c3ccccc23)C1(C)C | 2.1 | 2200 | 1050 | 27 | 140 |  |  |  |
| CN1CCC(CCn2cc(C(=O)C3C(C)(C)C3(C)C)c3ccccc32)CC1 | > 1000 | > 10000 |  |  |  | < 6 |  |  |
| CC1(C)C(C(=O)c2cn(C[C@H]3CCCO3)c3ccccc23)C1(C)C | 3.8 | 720 | 189 | 11 | 99 |  |  |  |
| CC1(C)C(C(=O)c2cn(CCc3cccs3)c3ccccc23)C1(C)C | 2.8 | 700 | 250 | 96 | 86 |  |  |  |
| O=C(c1cn(CCN2CCOCC2)c2ccccc12)C1CCC1 |  | > 10000 |  | > 10000 |  |  | > 1000 | > 1000 |
| CC[C@H]1CC[C@H](C(=O)c2cn(CCN3CCOCC3)c3ccccc23)CC1 | 16 | 616 | 39 | 85 | 59 |  |  |  |
| CC1(C)C(C(=O)c2cn(CCN)c3ccccc23)C1(C)C | > 1000 | > 10000 |  | > 10000 |  | < 6 |  |  |
| CN1CCCC1CCn1cc(C(=O)C2C(C)(C)C2(C)C)c2ccccc21 (configuration not stated) | > 1000 | > 10000 |  |  |  | < 6 |  |  |
| CC1(C)C(C(=O)c2cn(CCN3CCCCC3)c3ccccc23)C1(C)C | 2.3 | 556 | 242 | 56 | 93 |  |  |  |
| CSCCCCn1cc(C(=O)C2C(C)(C)C2(C)C)c2ccccc21 | 0.4 | 39 | 98 | 22 | 74 |  |  |  |
| COCCn1cc(C(=O)C2C(C)(C)C2(C)C)c2ccccc21 | 3.1 | 710 | 229 | 14 | 117 |  |  |  |
| CC1(C)C(C(=O)c2cn(CCc3ccncc3)c3ccccc23)C1(C)C | 31 | 2200 | 71 | 162 | 100 |  |  |  |
| CC1(C(=O)c2cn(CC3CCOCC3)c3ccccc23)CC(F)(F)C1(F)F (configuration not stated) | 47 | 1450 | 31 | 197 | 46 |  |  |  |
| CC1(C)C(C(=O)c2cn(CCc3nsc(Cl)n3)c3ccccc23)C1(C)C | 8.3 | 4200 | 506 | 109 | 97 |  |  |  |
| O=C(c1cn(CCN2CCOCC2)c2ccccc12)C1CCCC1 |  | > 10000 |  | 819 | 35 |  | > 1000 | > 1000 |
| CC1(C)C(C(=O)c2cn(CCO)c3ccccc23)C1(C)C | 56 | > 10000 | > 179 | 440 | 85 |  |  |  |
| CC1(C)C(C(=O)c2cn(CCC(=O)O)c3ccccc23)C1(C)C | > 1000 | > 10000 |  |  |  | < 6 |  |  |
| CC1(C)C(C(=O)c2cn(CCN3CCCC3=O)c3ccccc23)C1(C)C | 55 | > 10000 | > 182 | 55 | 97 |  |  | 53.7 |
| COCCCn1cc(C(=O)C2C(C)(C)C2(C)C)c2ccccc21 | 1.3 | 660 | 508 | 26 | 108 |  |  |  |

| SMILES | Ki ([1]; read-out: Ki) [nM] | Ki [2] [nM] | Ratio Ki [3] | EC50 [4] [nM] | Activity [5] [%] | pKi ([1]; hek293) | Ki ([1]; hek293, read-out: Ki) [nM] | Ki ([1]; read-out: pKi (converted)) [nM] |
| --- | --- | --- | --- | --- | --- | --- | --- | --- |
| CCCn1cc(C(=O)C2C(C)(C)C2(C)C)c2ccccc21 | 9.2 | 4300 | 467 | 36 | 114 |  |  |  |
| CC1(C)C(C(=O)c2cn(CCCC(F)(F)F)c3ccccc23)C1(C)C | 0.09 | 15 | 167 | 6 | 104 |  |  |  |
| CC1(C)C(C(=O)c2cn(CCc3cccnc3)c3ccccc23)C1(C)C | 20 | > 10000 | > 500 | 62 | 78 |  |  |  |
| CC1(C)C(C(=O)c2cn(C[C@@H]3CCCO3)c3ccccc23)C1(C)C | 3.3 | 220 | 67 | 14 | 117 |  |  |  |
| CN1CCN(CCn2cc(C(=O)C3C(C)(C)C3(C)C)c3ccccc32)CC1 | > 1000 | 2150 |  |  |  | < 6 |  |  |
| CC1(C)C(C(=O)c2cn(CCC3CCNCC3)c3ccccc23)C1(C)C | > 1000 | > 10000 |  |  |  | < 6 |  |  |
| CC1(C)C(C(=O)c2cn(CCC(N)=O)c3ccccc23)C1(C)C | 220 | > 10000 |  | 294 | 107 |  |  |  |
| CC1(C)C(C(=O)c2cn(CCCCCO)c3ccccc23)C1(C)C | 0.71 | 680 | 958 | 11 | 79 |  |  |  |
| CC1(C)C(C(=O)c2cn(Cc3ccncc3)c3ccccc23)C1(C)C | 3.7 | 48 | 13 | 30 | 99 |  |  |  |
| CC1(C)C(C(=O)c2cn(CCN3CCCCCC3)c3ccccc23)C1(C)C | 26 | 790 | 30 | 1020 | 49 |  |  |  |
| CN1CCCCC1Cn1cc(C(=O)C2C(C)(C)C2(C)C)c2ccccc21 (configuration not stated) | 0.48 | 5.5 | 11 | 628 | 48 |  |  |  |
| CC1(C)C(C(=O)c2cn(Cc3ccccc3)c3ccccc23)C1(C)C | 8.2 | 210 | 26 | 93 | 59 |  |  |  |
| CC1(C)C(C(=O)c2cn(CCN3CCNCC3)c3ccccc23)C1(C)C | > 1000 | > 10000 |  | 2200 | 30 | < 6 |  |  |
| O=C(c1cn(CC2CCOCC2)c2ccccc12)C1CCCC1 | 11 | 131 | 12 | 20 | 64 |  |  |  |
| CC1(C)C(C(=O)c2cn(C(=O)CC3CCOCC3)c3ccccc23)C1(C)C | > 1000 | > 10000 |  |  |  | < 6 |  |  |
| CC1(C(=O)c2cn(CCN3CCOCC3)c3ccccc23)CC1(Cl)Cl (configuration not stated) | > 1000 | > 10000 |  | 716 | 33 | < 6 |  |  |
| CC1(C)C(C(=O)c2cn(CCCN3CCOCC3)c3ccccc23)C1(C)C | > 1000 | > 10000 |  | 1520 | 56 | < 6 |  |  |
| CC(C)[C@H]1CC[C@H](C(=O)c2cn(CCN3CCOCC3)c3ccccc23)CC1 | 190 | > 10000 | > 53 | > 10000 |  |  |  |  |
| CN1CCCCC1Cn1cc(C(=O)c2cc([N+](=O)[O-])ccc2I)c2ccccc21 (configuration not stated) |  |  | 110 |  |  | 7.94 |  |  |
